Data taken from ChEMBL document CHEMBL1140903, “Reactions of functionalized sulfonamides: application to lowering the lipophilicity of cytosolic phospholipase A2alpha inhibitors” (J Med Chem, 2009).

Legend:
[1] = biological target: T1, Cytosolic phospholipase A2 (Homo sapiens, UniProt P47712); assay: Inhibition of human cytosolic PLA2alpha by GLU micelle assay
T1 sequence (P47712 whole entry): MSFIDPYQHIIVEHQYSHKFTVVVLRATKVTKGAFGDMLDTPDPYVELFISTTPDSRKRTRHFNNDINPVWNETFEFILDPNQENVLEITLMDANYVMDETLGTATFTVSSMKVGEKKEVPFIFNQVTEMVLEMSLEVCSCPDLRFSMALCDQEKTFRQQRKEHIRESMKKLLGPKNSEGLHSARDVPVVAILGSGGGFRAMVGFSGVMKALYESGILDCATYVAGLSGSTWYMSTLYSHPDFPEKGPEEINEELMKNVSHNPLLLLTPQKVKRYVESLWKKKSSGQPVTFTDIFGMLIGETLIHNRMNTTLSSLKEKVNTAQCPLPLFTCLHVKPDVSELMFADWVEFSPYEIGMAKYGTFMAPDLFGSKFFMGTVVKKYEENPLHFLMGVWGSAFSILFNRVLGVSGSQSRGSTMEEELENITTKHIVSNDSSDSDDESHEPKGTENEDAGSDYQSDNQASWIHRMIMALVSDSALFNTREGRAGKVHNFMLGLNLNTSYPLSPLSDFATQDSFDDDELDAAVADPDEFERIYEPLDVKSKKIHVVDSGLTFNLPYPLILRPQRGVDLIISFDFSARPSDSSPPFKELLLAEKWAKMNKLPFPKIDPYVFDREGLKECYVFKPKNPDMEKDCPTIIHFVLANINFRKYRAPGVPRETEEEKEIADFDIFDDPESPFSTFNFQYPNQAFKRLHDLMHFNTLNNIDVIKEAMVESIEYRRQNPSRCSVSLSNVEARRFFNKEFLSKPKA
How it was run: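 Purified human cPLA2α with the substrate 7-hydroxycoumarinyl-γ-linolenate (GLU), presented in micelles containing a high concentration of detergent and lipid. IC50 is taken from at least two runs, each run the mean of duplicate assays.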

Blood = assay: Inhibition of A23187-induced TBX2 release in Sprague-Dawley rat whole blood; type: functional, tissue-based
How it was run: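 Rat whole blood is stimulated with calcium ionophore A23187, and thromboxane B2 is the read-out (cPLA2α- and COX-1-dependent). IC50 is taken from at least two runs, each run the mean of triplicate assays.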

Structure (SMILES) | IC50 [1] | IC50 (Blood)
C[C@@H]1COC[C@H](C)N1CCS(=O)(=O)NCCc1c(CCOc2ccc(C(=O)O)cc2)c2cc(Cl)ccc2n1C(c1ccccc1)c1ccccc1 | 450 nM | 340 nM
CC1CCCN1CCS(=O)(=O)NCCc1c(CCOc2ccc(C(=O)O)cc2)c2cc(Cl)ccc2n1C(c1ccccc1)c1ccccc1 (stereo not drawn) | 220 nM | 77 nM
O=C(O)c1ccc(OCCc2c(CCNS(=O)(=O)CCN3CCNC3=S)n(C(c3ccccc3)c3ccccc3)c3ccc(Cl)cc23)cc1 | 750 nM | 5000 nM
COc1ccc(OC)c(SCS(=O)(=O)NCCc2c(CCOc3ccc(C(=O)O)cc3)c3cc(Cl)ccc3n2C(c2ccccc2)c2ccccc2)c1 | 330 nM | 240 nM
O=C(O)c1ccc(OCCc2c(CCNS(=O)(=O)CCN3CCC(O)C3)n(C(c3ccccc3)c3ccccc3)c3ccc(Cl)cc23)cc1 (stereo not drawn) | 700 nM | 310 nM
O=C(O)c1ccc(OCCc2c(CCNS(=O)(=O)CCN3CCCCC3)n(C(c3ccccc3)c3ccccc3)c3ccc(Cl)cc23)cc1 | 360 nM | 140 nM
CC1CN(CCS(=O)(=O)NCCc2c(CCOc3ccc(C(=O)O)cc3)c3cc(Cl)ccc3n2C(c2ccccc2)c2ccccc2)CC(C)N1 (stereo not drawn) | – | > 10000 nM
O=C(O)c1ccc(OCCc2c(CCNS(=O)(=O)CCN3CCCC3)n(C(c3ccccc3)c3ccccc3)c3ccc(Cl)cc23)cc1 | 350 nM | 330 nM
CC1CCCN(CCS(=O)(=O)NCCc2c(CCOc3ccc(C(=O)O)cc3)c3cc(Cl)ccc3n2C(c2ccccc2)c2ccccc2)C1 (stereo not drawn) | 350 nM | 200 nM
CC(=O)N1CCN(CCS(=O)(=O)NCCc2c(CCOc3ccc(C(=O)O)cc3)c3cc(Cl)ccc3n2C(c2ccccc2)c2ccccc2)CC1 | – | 240 nM
CN(C)C1CCN(CCS(=O)(=O)NCCc2c(CCOc3ccc(C(=O)O)cc3)c3cc(Cl)ccc3n2C(c2ccccc2)c2ccccc2)C1 (stereo not drawn) | – | > 1250 nM
CC1C(=O)NCCN1CCS(=O)(=O)NCCc1c(CCOc2ccc(C(=O)O)cc2)c2cc(Cl)ccc2n1C(c1ccccc1)c1ccccc1 (stereo not drawn) | – | 480 nM

Next, values leading:

IC50 [1] | IC50 (Blood) | Structure (SMILES)
300 nM | 110 nM | Cc1cc(C)n(CCS(=O)(=O)NCCc2c(CCCc3ccc(C(=O)O)cc3)c3cc(Cl)ccc3n2C(c2ccccc2)c2ccccc2)n1
510 nM | 200 nM | Cc1ccn(CCS(=O)(=O)NCCc2c(CCOc3ccc(C(=O)O)cc3)c3cc(Cl)ccc3n2C(c2ccccc2)c2ccccc2)n1
200 nM | 50 nM | O=Cc1ccccc1CS(=O)(=O)NCCc1c(CCCc2ccc(C(=O)O)cc2)c2cc(Cl)ccc2n1C(c1ccccc1)c1ccccc1
13 nM | 170 nM | O=C(O)c1ccc(CCCc2c(CCNS(=O)(=O)Cc3ccccc3CN3CCNCC3)n(C(c3ccccc3)c3ccccc3)c3ccc(Cl)cc23)cc1
20 nM | 80 nM | CN1CCN(Cc2ccccc2CS(=O)(=O)NCCc2c(CCCc3ccc(C(=O)O)cc3)c3cc(Cl)ccc3n2C(c2ccccc2)c2ccccc2)CC1
– | 320 nM | O=C(O)c1ccc(OCCc2c(CCNS(=O)(=O)CCN3CCSC3)n(C(c3ccccc3)c3ccccc3)c3ccc(Cl)cc23)cc1
– | 50 nM | CC1CCCC(C)N1CCS(=O)(=O)NCCc1c(CCCc2ccc(C(=O)O)cc2)c2cc(Cl)ccc2n1C(c1ccccc1)c1ccccc1 (stereo not drawn)
– | 110 nM | O=C(O)c1ccc(OCCc2c(CCNS(=O)(=O)Cc3ccc(Cl)c(Cl)c3)n(C(c3ccccc3)c3ccccc3)c3ccc(Cl)cc23)cc1 [ECOPLADIB]
– | 540 nM | O=C(O)c1ccc(OCCc2c(CCNS(=O)(=O)CCn3cccn3)n(C(c3ccccc3)c3ccccc3)c3ccc(Cl)cc23)cc1
– | 28 nM | O=C(O)c1ccc(CCCc2c(CCNS(=O)(=O)Cc3ccccc3CO)n(C(c3ccccc3)c3ccccc3)c3ccc(Cl)cc23)cc1
– | 120 nM | O=C(O)c1ccc(OCCc2c(CCNS(=O)(=O)Cc3ccccc3)n(C(c3ccccc3)c3ccccc3)c3ccc(Cl)cc23)cc1
– | 20 nM | O=C(O)c1ccc(CCCc2c(CCNS(=O)(=O)Cc3ccccc3CN3CCOCC3)n(C(c3ccccc3)c3ccccc3)c3ccc(Cl)cc23)cc1
– | 5800 nM | O=C(O)c1ccc(OCCc2c(CCNS(=O)(=O)CCn3ccnc3)n(C(c3ccccc3)c3ccccc3)c3ccc(Cl)cc23)cc1
